The record followed here is ChEMBL document CHEMBL1135612, “Identification of potent and selective small-molecule inhibitors of caspase-3 through the use of extended tethering and structure-based drug design” (J Med Chem, 2002).

One may read the Ki as a measure of affinity in units of concentration, obtained from inhibition or displacement. A high value points to lower affinity.

The target of one experiment is T1, Caspase-4 (Homo sapiens, UniProt P49662).
T1 sequence (P49662 whole entry): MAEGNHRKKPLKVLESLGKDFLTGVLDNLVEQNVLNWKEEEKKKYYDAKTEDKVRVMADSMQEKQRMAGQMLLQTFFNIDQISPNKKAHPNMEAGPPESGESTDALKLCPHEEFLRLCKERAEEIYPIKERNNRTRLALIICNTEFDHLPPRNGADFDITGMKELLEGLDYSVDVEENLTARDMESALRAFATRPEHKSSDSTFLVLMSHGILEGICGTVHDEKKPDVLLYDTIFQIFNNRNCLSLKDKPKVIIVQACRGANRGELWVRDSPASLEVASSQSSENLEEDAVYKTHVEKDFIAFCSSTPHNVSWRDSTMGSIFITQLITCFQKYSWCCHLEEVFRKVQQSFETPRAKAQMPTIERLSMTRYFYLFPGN
Kind of experiment: Inhibitory activity against Caspase-4. In short, it runs like this:
(§1)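 Human recombinant caspase-1 (3 nM; 4 µM Ac-WEHD-AFC), -2 (17 nM; 40 µM Ac-VDVAD-AFC), -4 (60 nM; 30 µM Ac-WEHD-AFC) or -6 (2 nM; 7 µM Ac-VEID-AFC), final concentrations. Buffer: 25 mM HEPES pH 7.4, 0.1% CHAPS, 50 mM KCl, 5 mM β-ME. Enzyme preincubated 30 min RT with compound titrated in DMSO. Substrate starts reaction. AFC kinetics (ex 365/em 495 nm) read 15 min RT. IC50 from four-parameter fit.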

The target in the next experiment is T2, Caspase-2 (Homo sapiens, UniProt P42575).
T2 sequence (P42575 whole entry): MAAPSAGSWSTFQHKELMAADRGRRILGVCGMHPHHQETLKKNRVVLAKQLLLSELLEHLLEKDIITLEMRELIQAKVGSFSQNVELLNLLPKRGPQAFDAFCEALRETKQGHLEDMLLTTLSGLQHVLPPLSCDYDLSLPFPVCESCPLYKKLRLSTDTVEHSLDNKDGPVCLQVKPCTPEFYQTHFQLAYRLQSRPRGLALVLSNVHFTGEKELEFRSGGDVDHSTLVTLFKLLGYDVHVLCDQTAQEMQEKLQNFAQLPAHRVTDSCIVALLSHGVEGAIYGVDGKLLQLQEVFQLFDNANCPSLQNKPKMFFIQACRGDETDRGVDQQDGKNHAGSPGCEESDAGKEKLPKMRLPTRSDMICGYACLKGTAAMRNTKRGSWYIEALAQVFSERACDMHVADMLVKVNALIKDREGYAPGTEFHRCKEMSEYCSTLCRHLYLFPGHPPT
Kind of experiment: Inhibitory activity against of Caspase-2. In short, it runs like this: as §1

The next experiment addresses T3, Caspase-6 (Homo sapiens, UniProt P55212).
T3 sequence (P55212 whole entry): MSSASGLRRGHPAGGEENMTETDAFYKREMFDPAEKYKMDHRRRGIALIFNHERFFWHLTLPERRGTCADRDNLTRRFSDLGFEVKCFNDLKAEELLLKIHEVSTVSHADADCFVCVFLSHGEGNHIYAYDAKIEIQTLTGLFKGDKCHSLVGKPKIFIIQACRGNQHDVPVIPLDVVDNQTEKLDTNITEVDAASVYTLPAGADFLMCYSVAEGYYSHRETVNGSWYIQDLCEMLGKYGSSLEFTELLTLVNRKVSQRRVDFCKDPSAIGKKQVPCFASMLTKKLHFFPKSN
Kind of experiment: Inhibitory activity against Caspase-6. In short, it runs like this: as §1

Another experiment concerns the target T4, Caspase-1 (Homo sapiens, UniProt P29466).
T4 sequence (P29466 whole entry): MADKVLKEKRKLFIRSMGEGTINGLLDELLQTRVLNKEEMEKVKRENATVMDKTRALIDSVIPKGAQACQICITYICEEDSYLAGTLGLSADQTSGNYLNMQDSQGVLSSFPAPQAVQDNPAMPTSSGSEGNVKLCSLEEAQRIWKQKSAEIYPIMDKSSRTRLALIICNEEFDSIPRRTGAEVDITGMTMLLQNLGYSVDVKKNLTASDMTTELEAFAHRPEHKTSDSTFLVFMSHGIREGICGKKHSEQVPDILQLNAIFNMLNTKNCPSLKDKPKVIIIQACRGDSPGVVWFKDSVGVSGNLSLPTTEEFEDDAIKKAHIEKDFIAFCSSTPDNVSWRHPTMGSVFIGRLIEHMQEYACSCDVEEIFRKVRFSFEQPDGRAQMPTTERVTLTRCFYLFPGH
In words: Inhibitory activity against of Caspase-1. In short, it runs like this: as §1

The target of a further experiment is Caspase-8 (Homo sapiens, UniProt Q14790). Kind of experiment: Inhibitory activity against Caspase-8. In short, it runs like this:
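In-house expressed, purified human caspase-8 at 10 nM, final, with 3 µM Ac-IETD-AFC in 100 mM HEPES pH 7.4, 10% sucrose, 0.1% CHAPS, 10 mM DTT. Enzyme was preincubated 30 min at RT with DMSO-titrated compound, and substrate started the reaction. Fluorescence (ex 365/em 495 nm) was read kinetically for 15 min at RT. IC50 came from a four-parameter fit.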

Another experiment concerns the target T5, Caspase-5 (Homo sapiens, UniProt P51878).
T5 sequence (P51878 whole entry): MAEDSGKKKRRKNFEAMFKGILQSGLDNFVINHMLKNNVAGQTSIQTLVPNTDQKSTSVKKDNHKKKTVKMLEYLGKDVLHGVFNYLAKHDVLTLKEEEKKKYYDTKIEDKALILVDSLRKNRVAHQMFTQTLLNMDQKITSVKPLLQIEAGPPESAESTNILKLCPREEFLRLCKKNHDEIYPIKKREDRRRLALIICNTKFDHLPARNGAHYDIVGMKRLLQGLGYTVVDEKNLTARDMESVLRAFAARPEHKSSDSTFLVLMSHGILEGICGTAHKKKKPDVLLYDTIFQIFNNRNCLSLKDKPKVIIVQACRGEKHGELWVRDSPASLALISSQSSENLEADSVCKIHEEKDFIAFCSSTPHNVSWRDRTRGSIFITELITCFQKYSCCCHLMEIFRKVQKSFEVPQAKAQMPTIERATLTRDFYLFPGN
In words: Inhibitory activity against Caspase-5. In short, it runs like this: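 Recombinant human caspase-5 at 83 nM, final, with 30 µM Ac-WEHD-AFC in 100 mM HEPES pH 7.4, 10% sucrose, 0.1% CHAPS, 200 mM NaCl, 10 mM DTT. Enzyme and DMSO-titrated compound stood together 30 min at RT before substrate addition. Fluorescence (ex 365/em 495 nm) followed kinetically 15 min at RT. IC50 came from a four-parameter curve fit.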

The next experiment addresses T6, Caspase-3 (Homo sapiens, UniProt P42574).
T6 sequence (P42574 whole entry): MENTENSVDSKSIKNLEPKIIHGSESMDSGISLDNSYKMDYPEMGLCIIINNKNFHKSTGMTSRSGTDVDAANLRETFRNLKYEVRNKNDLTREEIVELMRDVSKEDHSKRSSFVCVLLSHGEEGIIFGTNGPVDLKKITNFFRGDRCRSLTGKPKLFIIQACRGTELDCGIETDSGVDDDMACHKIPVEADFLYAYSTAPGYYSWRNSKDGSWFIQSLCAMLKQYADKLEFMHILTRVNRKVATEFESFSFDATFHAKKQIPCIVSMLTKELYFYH
Kind of experiment: Inhibitory activity against Caspase-3.

The target of another experiment is T7, Caspase-7 (Homo sapiens, UniProt P55210).
T7 sequence (P55210 whole entry): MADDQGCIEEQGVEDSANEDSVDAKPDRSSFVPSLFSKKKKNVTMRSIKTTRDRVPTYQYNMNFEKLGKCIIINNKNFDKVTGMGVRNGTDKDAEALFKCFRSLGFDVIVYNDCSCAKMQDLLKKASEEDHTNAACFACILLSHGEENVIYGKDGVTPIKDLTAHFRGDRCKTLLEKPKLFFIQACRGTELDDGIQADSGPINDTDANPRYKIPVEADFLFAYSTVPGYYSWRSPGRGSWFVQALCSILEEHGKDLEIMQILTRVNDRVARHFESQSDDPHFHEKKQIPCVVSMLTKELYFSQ
In words: Inhibitory activity against Caspase-7. In outline: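 Caspase-7 assay: 1 nM recombinant human enzyme and 30 µM Ac-DEVD-AFC, final, in 25 mM HEPES pH 7.4, 0.1% CHAPS, 50 mM KCl, 5 mM CaCl2, 5 mM β-ME. Enzyme preincubated 30 min RT with compound titrated in DMSO, then substrate added. Kinetic AFC fluorescence (ex 365/em 495 nm) over 15 min at RT. IC50 by four-parameter fit.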

Caspase-8, sequence (Q14790 217-374 limits assumed): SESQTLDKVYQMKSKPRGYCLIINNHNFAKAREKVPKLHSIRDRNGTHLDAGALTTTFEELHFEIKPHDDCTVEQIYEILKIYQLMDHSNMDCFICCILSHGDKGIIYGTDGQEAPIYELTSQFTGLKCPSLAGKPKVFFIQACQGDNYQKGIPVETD
Caspase-8, sequence (Q14790 385-479 limits assumed): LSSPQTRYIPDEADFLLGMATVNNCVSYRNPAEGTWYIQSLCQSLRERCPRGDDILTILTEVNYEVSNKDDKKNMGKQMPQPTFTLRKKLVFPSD

`O=C(O)C[C@H](NC(=O)c1ccc(CNS(=O)(=O)c2ccc(O)c(C(=O)O)c2)s1)C(=O)CSCc1ccccc1Cl`: the inhibition constant Ki was over 100 µM on Caspase-4; 64 µM at Caspase-2; 9.7 µM at Caspase-6; 3.2 µM on Caspase-1; 0.33 µM at Caspase-8; 63 µM on Caspase-5. The Ki at Caspase-3 was 0.02 µM; on Caspase-7 it was 0.13 µM.
With `O=C[C@H](CC(=O)O)NC(=O)c1ccc(CNS(=O)(=O)c2ccc(O)c(C(=O)O)c2)s1`, the Ki on Caspase-4 was 38 µM; at Caspase-2, 21 µM; at Caspase-6, 0.54 µM; at Caspase-1, 1.9 µM; on Caspase-8 it was 0.05 µM; on Caspase-5, 24 µM. The Ki on Caspase-3 and at Caspase-7 was 0.12 µM each time.
`Cc1cc(CNS(=O)(=O)c2ccc(O)c(C(=O)O)c2)sc1C(=O)N[C@@H](CC(=O)O)C(=O)CSCc1ccccc1Cl`: the inhibitory constant (Ki) amounted to 27 µM at Caspase-4; 37 µM on Caspase-2; 2.4 µM on Caspase-6; 2.7 µM at Caspase-1; 0.71 µM on Caspase-8; 36 µM on Caspase-5. Moreover, the Ki at Caspase-3 was found to be 0.04 µM; on Caspase-7, 0.94 µM.
`O=C(O)C[C@H](NC(=O)c1cnc(CNS(=O)(=O)c2ccc(O)c(C(=O)O)c2)nc1)C(=O)CSCc1ccccc1Cl`: the Ki at Caspase-4 came to 22 µM; on Caspase-2, 30 µM; at Caspase-6, 0.19 µM; on Caspase-1, 25 µM; on Caspase-8 it was 28 µM; at Caspase-5, 32 µM. Moreover, the Ki at Caspase-3 was 0.02 µM; at Caspase-7, 0.09 µM.
Consider `CN(Cc1ccc(O)c(C(=O)O)c1)Cc1ccc(C(=O)N[C@@H](CC(=O)O)C(=O)CSCc2ccccc2Cl)s1`, for which the Ki amounted to 96 µM on Caspase-4; 30 µM at Caspase-2; 22 µM at Caspase-6; 12 µM on Caspase-1; 4 µM at Caspase-8; 98 µM on Caspase-5. In addition, the inhibition constant (Ki) at Caspase-3 worked out at 0.09 µM; at Caspase-7 it was 0.19 µM.
Regarding `O=C[C@H](CC(=O)O)NC(=O)c1ccc(CNS(=O)(=O)c2ccc(O)c(C(=O)O)c2)nc1`, the Ki at Caspase-4 was 92 µM; at Caspase-2 it was 0.96 µM; on Caspase-6, 1.4 µM; on Caspase-8, 0.88 µM; on Caspase-5 it was 22 µM; at Caspase-3 it was 0.05 µM. Also, the Ki on Caspase-7 came out at 0.13 µM.
Consider `O=C[C@H](CC(=O)O)NC(=O)c1ccc(CNS(=O)(=O)c2ccc(O)c(C(=O)O)c2)cc1`, for which the Ki is 21 µM on Caspase-4; 9 µM on Caspase-2; 1 µM on Caspase-6; 0.16 µM at Caspase-1; 0.15 µM at Caspase-8; 12 µM at Caspase-5. The Ki at Caspase-3 worked out at 0.2 µM; at Caspase-7, 0.47 µM.
With `O=C(O)C[C@H](NC(=O)c1cnc(CNS(=O)(=O)c2ccc(O)c(C(=O)O)c2)s1)C(=O)CSCc1ccccc1Cl`, the Ki at Caspase-4 was 13 µM; on Caspase-2 it was 16 µM; at Caspase-6 it was 2.3 µM; on Caspase-1, 8.3 µM; on Caspase-8, 19 µM; at Caspase-5, 23 µM. Besides, the Ki on Caspase-3 is 0.03 µM; at Caspase-7 it was 0.09 µM.
